In paper PMC11303814 (Nature Communications, 2024):
Changes are numbered by the printed parent chain.

Experiments:
Type in all cases: cell-based
rP2X7-R125A/Q143A = target: T1, rP2X7-R125A/Q143A (Rattus norvegicus, UniProt Q64663, Q143A/R125A); experiment: TEVC dose response; settings: read-out: EC50 (apparent affinity), mean ± SD, triplicate
T1 sequence (Q64663 1-595 R125A/Q143A): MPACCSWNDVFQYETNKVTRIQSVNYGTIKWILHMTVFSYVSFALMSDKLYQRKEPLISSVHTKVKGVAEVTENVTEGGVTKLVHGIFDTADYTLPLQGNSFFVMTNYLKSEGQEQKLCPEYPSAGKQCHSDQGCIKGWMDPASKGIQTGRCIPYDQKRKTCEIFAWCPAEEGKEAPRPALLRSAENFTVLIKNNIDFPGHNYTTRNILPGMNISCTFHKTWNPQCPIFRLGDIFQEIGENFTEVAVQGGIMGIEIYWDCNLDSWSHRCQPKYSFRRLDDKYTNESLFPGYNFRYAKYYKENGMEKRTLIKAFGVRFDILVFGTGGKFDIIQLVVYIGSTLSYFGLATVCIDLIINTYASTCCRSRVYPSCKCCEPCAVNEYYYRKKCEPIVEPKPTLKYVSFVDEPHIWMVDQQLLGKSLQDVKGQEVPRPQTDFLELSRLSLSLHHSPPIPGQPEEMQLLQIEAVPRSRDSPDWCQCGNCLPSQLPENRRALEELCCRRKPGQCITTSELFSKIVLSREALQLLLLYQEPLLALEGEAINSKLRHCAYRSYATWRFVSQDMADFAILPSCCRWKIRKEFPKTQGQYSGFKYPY
Method in brief: (§1)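 TEVC was run on Xenopus oocytes ~20 h after injection of wild-type or mutant rP2X7 mRNA, in pH 7.4 HEPES buffer with 0.1 mM flufenamic acid. Receptors were facilitated at 100 µM before recording. Dilution series: ATP 1.5 mM–2 µM (7 points), BzATP 300–0.14 µM (8 points). Responses were normalized to the largest concentration, fitted by nonlinear regression for EC50, and averaged across triplicates (mean ± SD).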

rP2X7-R125A = target: T2, rP2X7-R125A (Rattus norvegicus, UniProt Q64663, R125A); experiment: TEVC deactivation time; settings: after 100 μM ATP or 10 μM BzATP
T2 sequence (Q64663 1-595 R125A): T1 sequence (Q64663 1-595 R125A/Q143A) with A143Q
Method in brief: (§2)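 Xenopus oocytes injected with 50 nL of 10 ng/µL mutant rP2X7 mRNA, expressed ~20 h, clamped in pH 7.4 HEPES buffer with 0.1 mM flufenamic acid and EDTA. Currents were evoked by 100 µM ATP or 10 µM BzATP. τ is the time for current to return to 63% of baseline after agonist removal, from a one- or two-phase decay fit. Done in triplicate over first to third applications per oocyte; mean ± SD.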

rP2X7 K127A [1] = target: T3, rP2X7 K127A (Rattus norvegicus, UniProt Q64663, K127A); experiment: TEVC deactivation time; settings: after 100 μM ATP or 10 μM BzATP
T3 sequence (Q64663 1-595 K127A): T1 sequence (Q64663 1-595 R125A/Q143A) with A125R, K127A, A143Q
Method in brief: as §2

rP2X7-R125A/I214A = target: T4, rP2X7-R125A/I214A (Rattus norvegicus, UniProt Q64663, I214A/R125A); experiment: TEVC dose response; settings: read-out: EC50 (apparent affinity), mean ± SD, triplicate
T4 sequence (Q64663 1-595 R125A/I214A): T1 sequence (Q64663 1-595 R125A/Q143A) with A143Q, I214A
Method in brief: as §1

rP2X7 K127A [2] = target: T3, rP2X7 K127A; experiment: TEVC dose response; settings: read-out: EC50 (apparent affinity), mean ± SD, triplicate
Method in brief: as §1

| Molecule | EC50 (rP2X7-R125A/Q143A) [µM] | deactivation lifetime τ (rP2X7-R125A) [s] | deactivation lifetime τ (rP2X7 K127A [1]) [s] | EC50 (rP2X7-R125A/I214A) [µM] | EC50 (rP2X7 K127A [2]) [µM] |
| --- | --- | --- | --- | --- | --- |
| BzATP | 18 ± 4 | 18 ± 3.7 | 21 ± 6.2 | 14 ± 2 | 2.9 ± 0.4 |
| Nc1ncnc2c1ncn2[C@@H]1O[C@H](COP(=O)(O)OP(=O)(O)OP(=O)(O)O)[C@@H](O)[C@H]1O [ATP] | 114 ± 30 | 3.5 ± 0.6 | 2.3 ± 0.7 | 77 ± 10 | 22 ± 3 |
